Drawing on ChEMBL document CHEMBL1150347, “A prodomain peptide of Plasmodium falciparum cysteine protease (falcipain-2) inhibits malaria parasite development” (J Med Chem, 2008), this text covers Activity, inhibition and Ki for eight molecules.

In assay [1] the target is T1, Falcipain 2 (Plasmodium falciparum) (UniProt Q9N6S8).
T1 sequence (whole entry): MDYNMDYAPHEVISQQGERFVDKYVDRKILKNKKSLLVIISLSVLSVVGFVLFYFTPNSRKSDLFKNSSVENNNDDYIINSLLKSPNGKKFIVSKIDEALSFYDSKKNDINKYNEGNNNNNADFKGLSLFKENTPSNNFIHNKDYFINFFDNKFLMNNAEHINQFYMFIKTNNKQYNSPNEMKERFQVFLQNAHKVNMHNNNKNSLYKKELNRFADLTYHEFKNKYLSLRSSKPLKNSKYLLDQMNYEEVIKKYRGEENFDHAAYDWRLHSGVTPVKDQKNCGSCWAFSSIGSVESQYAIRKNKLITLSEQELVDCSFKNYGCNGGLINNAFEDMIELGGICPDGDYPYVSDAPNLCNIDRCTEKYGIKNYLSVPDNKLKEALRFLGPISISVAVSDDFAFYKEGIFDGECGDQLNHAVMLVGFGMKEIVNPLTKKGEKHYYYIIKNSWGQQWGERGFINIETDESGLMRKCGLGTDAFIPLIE
Put plainly: Inhibition of Plasmodium falciparum falcipain-2 in RBC assessed as hemoglobin degradation after 24 hrs by SDS-PAGE. The method in brief:
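Ring-stage P. falciparum treated 24 h. Infected RBCs lysed with 0.15% saponin in PBS on ice for 10 min, then washed three times with cold PBS. About 1 × 10^6 parasites per lane run on 15% SDS-PAGE in Laemmli buffer; Coomassie staining used to look for undigested hemoglobin.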

Assay [2] deals with T1, Falcipain 2 (Plasmodium falciparum). Put plainly: Inhibition of Plasmodium falciparum 3D7 falcipain-2 in RBC assessed as Z-FR-AMC substrate hydrolysis by confocal microscopy relative to control. As to conditions: concentration not given here. The method in brief: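 3D7 cultures at 4-5% parasitemia given FITC-labelled peptide for 10 h at 24-28 h post-invasion. After washing in complete medium, Z-F-R-AMC added for 10 min. Confocal imaging: FITC excitation 488 nm, emission 505-530 nm; released AMC captured through a UV band-pass filter. Fluorescence averaged over selected whole parasites and compared with untreated infected cells.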

Assay [3] concerns Plasmodium falciparum. Put plainly: Growth inhibition at 24 hrs of Plasmodium falciparum 3D7 by [3H]hypoxanthine uptake. The class given is functional, organism-based. The method in brief:
(§1)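 Synchronized ring-stage P. falciparum-infected RBCs incubated 24 h with a range of peptide concentrations, with OVA peptide as control. About 1 µCi [3H]hypoxanthine added per well and cultures kept a further 24 h. Cells harvested and incorporated label counted by scintillation.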

Assay [4] has as its system Plasmodium falciparum. The assay is described as follows: Inhibition of Plasmodium falciparum recombinant falcipain-1. Put shortly:
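Active recombinant falcipain-1 incubated with prodomain peptide; protease activity read as fluorescence from Z-FR-AMC cleavage at pH 5.5, followed over 30 min. Three independent sets of experiments.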

The next assay deals with T2, Falcipain 2 (Plasmodium falciparum, UniProt Q9N6S8).
T2 sequence (Q9N6S8 whole entry): T1 sequence (whole entry)
Put plainly: (§2) Inhibition of Plasmodium falciparum recombinant falcipain-2. Put shortly: (§3)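 Refolded recombinant falcipain-2 at 200 nM, preincubated with peptide for 10 min at room temperature. Z-F-R-AMC then added at 7 µM in 100 mM sodium acetate pH 5.5 with 10 mM DTT. AMC release (ex 355/em 460 nm) followed for 30 min at room temperature. Km/Vmax from varied substrate; Ki from double-reciprocal plot; three experiments.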

Assay [5] deals with Plasmodium falciparum. The assay is described as follows: Growth inhibition as merozoite release after 36 hrs in Plasmodium falciparum infected erythrocytes. The class given is functional, organism-based.
Assay [6] relates to Plasmodium falciparum. Put plainly: Growth inhibition after 10 hrs of Plasmodium falciparum expressing KAHRP-His-GFP at 100 uM. The class given is functional, organism-based. Put shortly:
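KAHRP(-His)-GFP transgenic line, kept on 0.25 nM WR99210, sorbitol-synchronized, cultured in human RBCs (4% hematocrit) in RPMI. Peptide added at the ring stage. GFP fluorescence imaged after 3 h and 10 h of treatment, with bright field and DAPI; growth arrest read as loss of GFP signal.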

Assay [7] has as its system Plasmodium falciparum. Put plainly: Growth inhibition at 24 hrs of Plasmodium falciparum 3D7 at 100 uM by [3H]hypoxanthine uptake. Type of assay: functional. Put shortly: as §1
Assay [8] has as its system Plasmodium falciparum. Put plainly: Growth inhibition as reduced parasitaemia at 24 hrs for Plasmodium falciparum 3D7 by Giemsa-stained smear counting. On the set-up: scale not given: the % may be the effect or the level left.
Assay [9] relates to Plasmodium falciparum. Put plainly: Growth inhibition as abnormal food vacuole formation after 36 hrs in Plasmodium falciparum trophozoite infected erythrocytes. The class given is functional, organism-based.
The target in assay [10] is T1, Falcipain 2 (Plasmodium falciparum). Described as §2. Put shortly:
as §3

Each structure is given as a SMILES string. The source made the active and inactive calls. No cut-off for these calls is given here. Residues, ends and D or L forms follow the SMILES beside them.

With `CC(C)C[C@H](NC(=O)[C@H]1O[C@@H]1C(=O)O)C(=O)NCCCCN=C(N)N`, in assay [1], the outcome was Active.
What is called inhibition is the share of the control response that was lost under treatment. Turning to `CC[C@H](C)[C@H](NC(=O)[C@H](Cc1ccccc1)NC(=O)[C@H](CCSC)NC(=O)[C@H](Cc1ccc(O)cc1)NC(=O)[C@H](Cc1ccccc1)NC(=O)[C@H](CCC(N)=O)NC(=O)[C@H](CC(N)=O)NC(=O)[C@@H](NC(=O)[C@H](Cc1cnc[nH]1)NC(=O)[C@H](CCC(=O)O)NC(=O)[C@H](C)NC(=O)[C@H](CC(N)=O)NC(=O)[C@H](CC(N)=O)NC(=O)[C@H](CCSC)NC(=O)[C@H](CC(C)C)NC(=S)Nc1cccc2c1C(=O)OC21c2ccccc2Oc2cc(O)ccc21)[C@@H](C)CC)C(=O)O` (some centres not stated), the inhibition in assay [2] was 50%.
In the case of `CSCC[C@H](NC(=O)[C@H](CC(N)=O)NC(=O)[C@@H](NC(=O)[C@H](CCCCN)NC(=O)[C@H](Cc1c[nH]cn1)NC(=O)[C@H](C)NC(=O)[C@H](CC(N)=O)NC(=O)[C@H](CCC(N)=O)NC(=O)[C@H](CC(C)C)NC(=O)[C@H](Cc1ccccc1)NC(=O)[C@@H](NC(=O)[C@H](CCC(N)=O)NC(=O)[C@H](Cc1ccccc1)NC(=O)[C@H](CCCNC(=N)N)NC(=O)[C@H](CCC(=O)O)NC(=O)[C@H](CCCCN)NC(=O)[C@H](CCSC)NC(=O)[C@@H](N)CCC(=O)O)C(C)C)C(C)C)C(=O)N[C@@H](Cc1c[nH]cn1)C(=O)N[C@@H](CC(N)=O)C(=O)O` (H-EMKERFQVFLQNAHKVNMHN-OH), the outcome in the assay with Plasmodium falciparum [3] was inactive.
A word on the Ki: it is the dissociation constant of the complex between target and ligand, obtained from inhibition or displacement. On to `CC[C@H](C)[C@H](NC(=O)[C@H](Cc1ccccc1)NC(=O)[C@H](CCSC)NC(=O)[C@H](Cc1ccc(O)cc1)NC(=O)[C@H](Cc1ccccc1)NC(=O)[C@H](CCC(N)=O)NC(=O)[C@H](CC(N)=O)NC(=O)[C@@H](NC(=O)[C@H](Cc1c[nH]cn1)NC(=O)[C@H](CCC(=O)O)NC(=O)[C@H](C)NC(=O)[C@H](CC(N)=O)NC(=O)[C@H](CC(N)=O)NC(=O)[C@H](CCSC)NC(=O)[C@@H](N)CC(C)C)[C@@H](C)CC)C(=O)O` (H-LMNNAEHINQFYMFI-OH), for which the outcome with Plasmodium falciparum [4] was inactive. Moreover, the outcome (in assay [1]; with Plasmodium falciparum [5]; with Plasmodium falciparum [6]; with Plasmodium falciparum [9]) was Active. Also, the inhibition constant (Ki) at Falcipain 2 was 3.8 µM. In the assay on Plasmodium falciparum [7], this molecule gave an inhibition at 100 µM of 50%. Moreover, the Activity with Plasmodium falciparum [8] is 50%.
With `CC[C@H](C)[C@H](NC(=O)[C@H](Cc1ccccc1)NC(=O)[C@@H](NC(=O)[C@H](Cc1ccc(O)cc1)NC(=O)[C@H](Cc1ccccc1)NC(=O)[C@H](CCC(N)=O)NC(=O)[C@H](CC(N)=O)NC(=O)[C@@H](NC(=O)[C@H](Cc1c[nH]cn1)NC(=O)[C@H](CCC(=O)O)NC(=O)[C@@H](NC(=O)[C@H](CC(N)=O)NC(=O)[C@H](CC(N)=O)NC(=O)[C@H](CCSC)NC(=O)[C@@H](N)CC(C)C)C(C)C)[C@@H](C)CC)[C@@H](C)O)C(=O)O` (H-LMNNVEHINQFYTFI-OH), the outcome in assay [10] was Active.
In the case of `CC(C)C[C@H](NC(=O)[C@H](Cc1ccccc1)NC(=O)[C@@H](NC(=O)[C@H](CCC(N)=O)NC(=O)[C@H](Cc1ccccc1)NC(=O)[C@@H](N)CCCNC(=N)N)C(C)C)C(=O)N[C@@H](CCC(N)=O)C(=O)N[C@@H](CC(N)=O)C(=O)N[C@@H](C)C(=O)N[C@@H](Cc1c[nH]cn1)C(=O)N[C@@H](CCCCN)C(=O)N[C@H](C(=O)O)C(C)C` (H-RFQVFLQNAHKV-OH), the outcome in the assay with Plasmodium falciparum [3] was inactive.
In the case of `CC[C@H](C)[C@H](NC(=O)[C@H](CCSC)NC(=O)[C@H](Cc1ccc(O)cc1)NC(=O)[C@H](Cc1ccccc1)NC(=O)[C@H](CCC(N)=O)NC(=O)[C@H](CC(N)=O)NC(=O)[C@@H](NC(=O)[C@H](Cc1cnc[nH]1)NC(=O)[C@H](CCC(=O)O)NC(=O)[C@H](C)NC(=O)[C@H](CC(N)=O)NC(=O)[C@H](CC(N)=O)NC(=O)[C@H](CCSC)NC(=O)[C@H](CC(C)C)NC(=O)[C@H](CCCCN)NC(=O)[C@H](CCCCN)NC(=O)[C@H](Cc1c[nH]c2ccccc12)NC(=O)[C@H](CCCCN)NC(=O)[C@H](CCSC)NC(=O)[C@H](CCCNC(=N)N)NC(=O)[C@H](CCCNC(=N)N)NC(=O)[C@H](CC(N)=O)NC(=O)[C@H](CCC(N)=O)NC(=O)[C@H](Cc1ccccc1)NC(=O)[C@H](Cc1c[nH]c2ccccc12)NC(=O)[C@@H](NC(=O)[C@H](CCCCN)NC(=O)[C@@H](NC(=O)[C@H](CCC(N)=O)NC(=O)[C@@H](N)CCCNC(=N)N)[C@@H](C)CC)[C@@H](C)CC)[C@@H](C)CC)C(=O)O` (H-RQIKIWFQNRRMKWKKLMNNAEHINQFYMI-OH), the Activity in the assay with Plasmodium falciparum [8] is given as 50%.
With `CC[C@H](C)[C@H](N)C(=O)N[C@@H](CO)C(=O)N[C@@H](CCC(N)=O)C(=O)N[C@@H](C)C(=O)N[C@H](C(=O)N[C@@H](Cc1cnc[nH]1)C(=O)N[C@@H](C)C(=O)N[C@@H](C)C(=O)N[C@@H](Cc1cnc[nH]1)C(=O)N[C@@H](C)C(=O)N[C@@H](CCC(=O)O)C(=O)N[C@H](C(=O)N[C@@H](CC(N)=O)C(=O)N[C@@H](CCC(=O)O)C(=O)N[C@@H](C)C(=O)NCC(=O)N[C@@H](CCCNC(=N)N)C(=O)O)[C@@H](C)CC)C(C)C` [ovalbumin peptide] (H-ISQAVHAAHAEINEAGR-OH), the outcome (in the assay on Plasmodium falciparum [3]; in assay [10]) was inactive. Further, testing at 100 µM in the assay with Plasmodium falciparum [7] gave an inhibition of 80%.
